Measured values gathered from unrelated publications.
pIC50: −log10 of the molar value.
Cell line: ACHN
Observed: cell growth or viability

COc1ccc(-c2ccc(-c3ccc(C(=N)N)nc3)s2)cc1Cl  GI50: 1770 nM
CC1=CC(=O)C(C(C)C)=CC1=O  pIC50 (CCK-8; 48 h): 4.28
COc1ccc(C(=O)/C=C/c2ccccc2Br)cc1S(N)(=O)=O  GI50 (SRB; 48 h): 1800 nM
COc1cc(-c2ccc(-c3ccc(C(=N)N)nc3)s2)cc(OC)c1OC  GI50: 1730 nM
Cc1cc(C)n(C(=S)[S][Au][PH](CCCCCC[PH]([Au][S]C(=S)n2nc(C)cc2C)(c2ccccc2)c2ccccc2)(c2ccccc2)c2ccccc2)n1  GI50: 752 nM
COc1cccc(Oc2ccccc2NC(=O)CNC(=O)c2cccc3ccccc23)c1  GI50 (SRB; 48 h): 398 nM
COc1ccc(C(=O)/C=C/c2cc3c(cc2Br)OCO3)cc1S(N)(=O)=O  inhibition (SRB; 10 µM): 123%
S=C([S][Au-][P+](CCCCCC[P+]([Au-][S]C(=S)n1cccn1)(c1ccccc1)c1ccccc1)(c1ccccc1)c1ccccc1)n1cccn1  GI50: 1450 nM
